In ChEMBL document CHEMBL3108674, “6-Alkoxy-5-aryl-3-pyridinecarboxamides, a new series of bioavailable cannabinoid receptor type 1 (CB1) antagonists including peripherally selective compounds” (J Med Chem, 2013):

Legend:
[1] = molecular target: Cannabinoid receptor 2 (Homo sapiens, UniProt P34972); assay: Displacement of [3H]CP55940 from human CB2 receptor expressed in CHOK1 cells after 1 hr by liquid scintillation counting analysis; format: cell-based, CHO-K1
In short: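 Membranes from butyrate-treated (5 mM, 24 h) CHO-K1 cells stably expressing human CB2, incubated with 0.3 nM [3H]CP55940 and increasing ligand concentrations, 60 min, 30 °C, pH 7.4 Tris buffer with 0.1% fatty acid-free BSA and 1% DMSO; nonspecific binding with 10 μM CP55940; filtration, scintillation counting; tested in triplicate.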

[2] = molecular target: Cannabinoid receptor 1 (Homo sapiens, UniProt P21554); assay: Displacement of [3H]CP55940 from human CB1 receptor expressed in CHOK1 cells after 1 hr by liquid scintillation counting analysis; format: cell-based, CHO-K1
[3] = tested on: Liver microsome; assay: Clearance in rat liver microsomes at 2 uM by LC-MS/MS analysis; format: ADME
In short: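 Rat liver microsomes at 0.5 mg/mL were incubated with 2 μM compound (final) and an NADPH-regenerating system. Aliquots were taken at 1, 3, 6, 9, 15, 25, 35 and 45 min and quenched in acetonitrile containing internal standard. Depletion was measured by LC-MS/MS. Clmic = −slope × 1000 / protein concentration (mg/mL), not corrected for microsomal protein binding.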

Sequence of Cannabinoid receptor 1 (P21554 whole entry): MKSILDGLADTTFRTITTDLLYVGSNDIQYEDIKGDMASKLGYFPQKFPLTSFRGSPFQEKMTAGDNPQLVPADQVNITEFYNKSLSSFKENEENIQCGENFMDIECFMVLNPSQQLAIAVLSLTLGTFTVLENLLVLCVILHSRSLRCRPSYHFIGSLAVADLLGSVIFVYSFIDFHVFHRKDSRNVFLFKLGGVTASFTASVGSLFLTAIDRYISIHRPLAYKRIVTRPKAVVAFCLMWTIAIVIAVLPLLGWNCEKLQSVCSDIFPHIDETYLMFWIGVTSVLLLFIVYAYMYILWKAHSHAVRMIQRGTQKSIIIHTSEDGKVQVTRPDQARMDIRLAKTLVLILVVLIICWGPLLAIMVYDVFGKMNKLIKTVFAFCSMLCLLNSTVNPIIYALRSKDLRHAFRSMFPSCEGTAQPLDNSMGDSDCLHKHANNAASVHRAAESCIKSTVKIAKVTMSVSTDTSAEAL
Sequence of Cannabinoid receptor 2 (P34972 whole entry): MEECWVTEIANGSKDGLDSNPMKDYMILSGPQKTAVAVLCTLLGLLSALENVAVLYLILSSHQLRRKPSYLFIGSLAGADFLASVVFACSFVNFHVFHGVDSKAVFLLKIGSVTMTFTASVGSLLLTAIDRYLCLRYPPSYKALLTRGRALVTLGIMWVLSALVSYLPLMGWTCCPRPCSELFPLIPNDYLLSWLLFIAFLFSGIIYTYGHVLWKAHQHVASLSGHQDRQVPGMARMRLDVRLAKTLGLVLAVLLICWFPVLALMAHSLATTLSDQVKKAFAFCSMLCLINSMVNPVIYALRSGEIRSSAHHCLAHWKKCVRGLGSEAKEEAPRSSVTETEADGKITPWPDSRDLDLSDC

CLH [3] | Structure (SMILES) | Ki [1] | Ki [2] | IC50 [1] | IC50 [2]
– | O=C(N[C@@H]1CCCC[C@H]1O)c1cnc(OCC2CC2)c(-c2ccccc2Cl)c1 | > 10 µM | 0.19 µM | – | –
– | O=C(N[C@@H]1CCCC[C@H]1O)c1cnc(OCC2CC2)c(-c2ccc(Cl)c(Cl)c2)c1 | 1.26 µM | 0.305 µM | – | –
– | O=C(N[C@@H]1CCCC[C@H]1O)c1ccc(OCC2CC2)c(-c2ccc(Cl)cc2)n1 | 0.863 µM | 1.83 µM | – | –
23 µL/min/mg | O=C(N[C@@H]1CCCC[C@H]1O)c1cnc(OCC(F)(F)F)c(-c2ccc(Cl)cc2)c1 | > 7 µM | 0.0124 µM | – | –
– | O=C(O)c1ccc(-c2cc(C(=O)N[C@@H]3CCCC[C@H]3O)cnc2OCC2CC2)cc1 | > 10 µM | > 10 µM | – | –
– | O=C(N[C@@H]1CCCC[C@H]1O)c1cnc(OC2CCCC2)c(-c2ccc(Cl)cc2)c1 | > 10 µM | 0.374 µM | – | –
2.4 µL/min/mg | C[C@](O)(CNC(=O)c1cnc(OCC2CC2)c(-c2ccc(Cl)cc2)c1)C1CC1 | > 10 µM | 0.0343 µM | – | –
374 µL/min/mg | O=C(N[C@@H]1CCCC[C@H]1O)c1cnc(OCc2cccnc2)c(-c2ccc(Cl)cc2)c1 | > 10 µM | 0.0235 µM | – | –
1503 µL/min/mg | O=C(N[C@@H]1CCCC[C@H]1O)c1cnc(CCC2CC2)c(-c2ccc(Cl)cc2)c1 | > 10 µM | 0.0167 µM | – | –
353 µL/min/mg | O=C(N[C@@H]1CCCC[C@H]1O)c1cnc(Oc2ccccc2)c(-c2ccc(Cl)cc2)c1 | > 10 µM | 1.66 µM | – | –
– | O=C(N[C@@H]1CCCC[C@H]1O)c1cc(-c2ccc(Cl)cc2)c(OCC2CC2)cn1 | 1.53 µM | > 7 µM | – | –
118 µL/min/mg | O=C(N[C@@H]1CCCC[C@H]1O)c1cnc(OCc2ccncc2)c(-c2ccc(Cl)cc2)c1 | > 10 µM | 0.0587 µM | – | –
– | CC(C)Oc1ncc(C(=O)N[C@@H]2CCCC[C@H]2O)cc1-c1ccc(Cl)cc1 | > 10 µM | 1.07 µM | – | –
– | CS(=O)(=O)Nc1ccc(-c2cc(C(=O)N[C@@H]3CCCC[C@H]3O)cnc2OCC2CC2)cc1 | > 10 µM | 1.9 µM | – | –
– | O=C(N[C@@H]1CCCC[C@H]1O)c1cnc(OCC2CC2)c(-c2ccc(Cl)cc2)n1 | 0.801 µM | 0.0258 µM | – | –
– | O=C(NN1CCCCC1)c1cnc(OCC2CC2)c(-c2ccc(Cl)cc2)c1 | > 10 µM | 0.563 µM | – | –
– | N#Cc1ccc(-c2cc(C(=O)N[C@@H]3CCCC[C@H]3O)cnc2OCC2CC2)cc1 | > 10 µM | 0.0236 µM | – | –
– | O=C(N[C@@H]1CCCC[C@H]1O)c1cnc(OCC2CC2)c(-c2cccc(Cl)c2)c1 | > 5 µM | 0.129 µM | – | –
– | O=C(N[C@@H]1CCCC[C@H]1O)c1cnc(OCC2CC2)c(-c2ccc(C(F)(F)F)cc2)c1 | > 10 µM | 0.0185 µM | – | –
– | COc1ccc(-c2cc(C(=O)N[C@@H]3CCCC[C@H]3O)cnc2OCC2CC2)cc1 | > 10 µM | 0.0664 µM | – | –
– | O=C(N[C@@H]1CCCC[C@H]1O)c1cc(-c2ccc(Cl)cc2)c(OCC2CC2)nn1 | > 3 µM | > 5 µM | – | –
– | O=C(N[C@@H]1CCCC[C@H]1O)c1cnc(OCC2CC2)c(-c2ccc(Cl)cc2Cl)c1 | > 5 µM | 0.122 µM | – | –
– | O=C(N[C@H]1CCCC[C@@H]1O)c1cnc(OCC2CC2)c(-c2ccc(Cl)cc2)c1 | 2.64 µM | 0.247 µM | – | –
– | NS(=O)(=O)c1ccc(-c2cc(C(=O)N[C@@H]3CCCC[C@H]3O)cnc2OCC2CC2)cc1 | > 10 µM | > 10 µM | – | –
– | NC(=O)c1ccc(-c2cc(C(=O)N[C@@H]3CCCC[C@H]3O)cnc2OCC2CC2)cc1 | > 10 µM | > 8 µM | – | –

Structure (SMILES) | CLH [3] | Ki [1] | Ki [2] | IC50 [1] | IC50 [2]
Cc1c(C(=O)N[C@@H]2CCCC[C@H]2O)cc(-c2cc(C(F)(F)F)ccc2Cl)n1CC1CCCCC1 | 1323 µL/min/mg | – | – | > 5 µM | 0.0095 µM
O=C(N[C@@H]1CCCC[C@H]1O)c1cnc(OCC2CC2)c(-c2ccc(OC(F)(F)F)cc2)c1 | 0 µL/min/mg | > 10 µM | 0.0236 µM | – | –
CCCCOc1ncc(C(=O)N[C@@H]2CCCC[C@H]2O)cc1-c1ccc(Cl)cc1 | 101 µL/min/mg | > 10 µM | 0.0438 µM | – | –
